# Results taken from ChEMBL document CHEMBL5724801, “EUbOPEN Chemogenomics Library - Multiplex” (2024).
# Values joined by “and” are separate entries in the source; they are usually repeats but may differ in a detail not shown here. Identical values can stand only once.
# System: Fibroblast
# Assay: Multiplex assay against human fibroblast
# Assay type: toxicity, cell-based
# In short: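 Per cents of healthy-nucleus cells form the tubulin, mitochondrial-mass and membrane-permeability phenotype values. Live cells were stained at seeding with Hoechst33342, BioTracker Green Microtubule Cytoskeleton Dye, MitoTracker Red and Annexin V Alexa Fluor 680. After compound addition they were imaged on a CQ1 microscope at 37°C and 5% CO2, and CellPathfinder machine-learning gating split them into Hoechst high-intensity objects or normal cells, normal cells into healthy, pyknosed or fragmented nuclei, and pyknosed cells into mitotic or apoptotic.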
# [1] = 12 h, 1 µM, compound concentration 1 uM
# [2] = 12 h, 10 µM, compound concentration 10 uM
# [3] = 24 h, 1 µM, compound concentration 1 uM
# [4] = 24 h, 10 µM, compound concentration 10 uM
# [5] = 48 h, 1 µM, compound concentration 1 uM
# [6] = 48 h, 10 µM, compound concentration 10 uM
structure (smiles),measurement,setting,value
Cc1c(Cc2ccc3ccccc3n2)c2cc(F)ccc2n1CC(=O)O [TIMAPIPRANT],Population Apoptotic (%),[1],41% and 33%
same,Population Fragmented Nuclei (%),[1],12% and 28%
same,Population Healthy Nuclei (%),[1],67% and 49%
same,Population Hoechst High Intensity Objects (%),[1],5%
same,Population Membrane Permeable-Phenotype (%),[1],1% and 9%
same,Population Mitochondria Different-Phenotype (%),[1],7% and 4%
same,Population Mitotic Cells (%),[1],58% and 66%
same,Population Normal (%),[1],94%
same,Population Pyknosed Nuclei (%),[1],19% and 22%
same,Population Tubulin-Different-Phenotype (%),[1],26% and 43%
same,Total Cell Count,[1],171 and 142
same,Population Apoptotic (%),[2],66% and 53%
same,Population Fragmented Nuclei (%),[2],13% and 26%
same,Population Healthy Nuclei (%),[2],77% and 53%
same,Population Hoechst High Intensity Objects (%),[2],2% and 5%
same,Population Membrane Permeable-Phenotype (%),[2],0% and 1%
same,Population Mitochondria Different-Phenotype (%),[2],7%
same,Population Mitotic Cells (%),[2],33% and 46%
same,Population Normal (%),[2],97% and 95%
same,Population Pyknosed Nuclei (%),[2],8% and 19%
same,Population Tubulin-Different-Phenotype (%),[2],35% and 43%
same,Total Cell Count,[2],147 and 160
same,Population Apoptotic (%),[3],33% and 47%
same,Population Healthy Nuclei (%),[3],73% and 52%
same,Population Hoechst High Intensity Objects (%),[3],1% and 5%
same,Population Membrane Permeable-Phenotype (%),[3],3% and 7%
same,Population Mitochondria Different-Phenotype (%),[3],2% and 4%
same,Population Mitotic Cells (%),[3],66% and 52%
same,Population Normal (%),[3],98% and 94%
same,Population Pyknosed Nuclei (%),[3],17%
same,Population Tubulin-Different-Phenotype (%),[3],26% and 38%
same,Total Cell Count,[3],158 and 142
same,Population Apoptotic (%),[4],66% and 52%
same,Population Fragmented Nuclei (%),[4],14% and 29%
same,Population Healthy Nuclei (%),[4],77% and 58%
same,Population Hoechst High Intensity Objects (%),[4],2% and 7%
same,Population Membrane Permeable-Phenotype (%),[4],0% and 3%
same,Population Mitochondria Different-Phenotype (%),[4],6% and 10%
same,Population Mitotic Cells (%),[4],33% and 47%
same,Population Normal (%),[4],97% and 92%
same,Population Pyknosed Nuclei (%),[4],8% and 12%
same,Population Tubulin-Different-Phenotype (%),[4],30% and 52%
same,Total Cell Count,[4],150 and 164
same,Population Apoptotic (%),[5],72% and 61%
same,Population Fragmented Nuclei (%),[5],15% and 36%
same,Population Healthy Nuclei (%),[5],72% and 48%
same,Population Hoechst High Intensity Objects (%),[5],7% and 6%
same,Population Membrane Permeable-Phenotype (%),[5],0% and 2%
same,Population Mitochondria Different-Phenotype (%),[5],2% and 1%
same,Population Mitotic Cells (%),[5],27% and 38%
same,Population Normal (%),[5],92% and 94%
same,Population Pyknosed Nuclei (%),[5],12% and 14%
same,Population Tubulin-Different-Phenotype (%),[5],25% and 34%
same,Total Cell Count,[5],162 and 150
same,Population Apoptotic (%),[6],66% and 60%
same,Population Fragmented Nuclei (%),[6],18% and 30%
same,Population Healthy Nuclei (%),[6],75% and 59%
same,Population Hoechst High Intensity Objects (%),[6],5% and 2%
same,Population Membrane Permeable-Phenotype (%),[6],0% and 1%
same,Population Mitochondria Different-Phenotype (%),[6],3% and 1%
same,Population Mitotic Cells (%),[6],33% and 40%
same,Population Normal (%),[6],94% and 97%
same,Population Pyknosed Nuclei (%),[6],6% and 9%
same,Population Tubulin-Different-Phenotype (%),[6],31% and 37%
same,Total Cell Count,[6],152 and 157
Cc1cc(Nc2ncc(Cl)c(Nc3ccccc3S(=O)(=O)C(C)C)n2)c(OC(C)C)cc1C1CCNCC1 [CERITINIB],Population Apoptotic (%),[1],11.76% and 21.15%
same,Population Fragmented Nuclei (%),[1],7.37% and 5.85%
same,Population Healthy Nuclei (%),[1],53.46% and 68.78%
same,Population Hoechst High Intensity Objects (%),[1],0%
same,Population Membrane Permeable-Phenotype (%),[1],4.31% and 0.71%
same,Population Mitochondria Different-Phenotype (%),[1],43.1% and 31.21%
same,Population Mitotic Cells (%),[1],88.24% and 78.85%
same,Population Normal (%),[1],100%
same,Population Pyknosed Nuclei (%),[1],39.17% and 25.37%
same,Population Tubulin-Different-Phenotype (%),[1],63.79% and 60.99%
same,Total Cell Count,[1],217 and 205
same,Population Apoptotic (%),[2],42.37% and 52.35%
same,Population Fragmented Nuclei (%),[2],13.51% and 3.96%
same,Population Healthy Nuclei (%),[2],22.7% and 22.28%
same,Population Hoechst High Intensity Objects (%),[2],0%
same,Population Mitochondria Different-Phenotype (%),[2],7.14% and 6.67%
same,Population Mitotic Cells (%),[2],57.63% and 47.65%
same,Population Normal (%),[2],100%
same,Population Pyknosed Nuclei (%),[2],63.78% and 73.76%
same,Population Tubulin-Different-Phenotype (%),[2],38.1% and 77.78%
same,Total Cell Count,[2],185 and 202
same,Population Apoptotic (%),[3],20% and 32.43%
same,Population Fragmented Nuclei (%),[3],9.43% and 7.69%
same,Population Healthy Nuclei (%),[3],68.03% and 74.52%
same,Population Hoechst High Intensity Objects (%),[3],0%
same,Population Membrane Permeable-Phenotype (%),[3],4.22% and 0%
same,Population Mitochondria Different-Phenotype (%),[3],29.52% and 27.74%
same,Population Mitotic Cells (%),[3],80% and 67.57%
same,Population Normal (%),[3],100%
same,Population Pyknosed Nuclei (%),[3],22.54% and 17.79%
same,Population Tubulin-Different-Phenotype (%),[3],62.05% and 63.23%
same,Total Cell Count,[3],244 and 208
same,Population Apoptotic (%),[4],65.28% and 58.33%
same,Population Fragmented Nuclei (%),[4],19.9% and 22.16%
same,Population Healthy Nuclei (%),[4],43.37% and 59.28%
same,Population Hoechst High Intensity Objects (%),[4],0%
same,Population Mitochondria Different-Phenotype (%),[4],12.94% and 7.83%
same,Population Mitotic Cells (%),[4],34.72% and 41.67%
same,Population Normal (%),[4],100%
same,Population Pyknosed Nuclei (%),[4],36.73% and 18.56%
same,Population Tubulin-Different-Phenotype (%),[4],37.65% and 81.74%
same,Total Cell Count,[4],196 and 194
same,Population Fragmented Nuclei (%),[5],13.85% and 7.43%
same,Population Healthy Nuclei (%),[5],77.7% and 84.65%
same,Population Hoechst High Intensity Objects (%),[5],0%
same,Population Membrane Permeable-Phenotype (%),[5],1.74% and 1.75%
same,Population Mitochondria Different-Phenotype (%),[5],11.74% and 9.94%
same,Population Mitotic Cells (%),[5],88% and 50%
same,Population Normal (%),[5],100%
same,Population Pyknosed Nuclei (%),[5],8.45% and 7.92%
same,Population Tubulin-Different-Phenotype (%),[5],36.09% and 50.88%
same,Total Cell Count,[5],296 and 202
same,Population Apoptotic (%),[6],73.33% and 50%
same,Population Fragmented Nuclei (%),[6],20.63% and 58.73%
same,Population Healthy Nuclei (%),[6],71.43% and 38.1%
same,Population Hoechst High Intensity Objects (%),[6],0%
same,Population Mitotic Cells (%),[6],26.67% and 50%
same,Population Normal (%),[6],100%
same,Population Pyknosed Nuclei (%),[6],7.94% and 3.17%
same,Population Tubulin-Different-Phenotype (%),[6],31.85% and 58.33%
same,Total Cell Count,[6],189
C=CC(=O)Nc1cc(Nc2nccc(-n3cc(CN(C)C)c(-c4ccccc4)n3)n2)c(OC)cc1N1CCOCC1 [LAZERTINIB],Population Fragmented Nuclei (%),[1],17.06% and 10.42%
same,Population Healthy Nuclei (%),[1],39.41% and 72.59%
same,Population Hoechst High Intensity Objects (%),[1],0%
same,Population Membrane Permeable-Phenotype (%),[1],5.97% and 4.26%
same,Population Mitochondria Different-Phenotype (%),[1],13.43% and 12.77%
same,Population Mitotic Cells (%),[1],97.3% and 84.09%
same,Population Normal (%),[1],100%
same,Population Pyknosed Nuclei (%),[1],43.53% and 16.99%
same,Population Tubulin-Different-Phenotype (%),[1],26.87% and 71.81%
same,Total Cell Count,[1],170 and 259
same,Population Apoptotic (%),[2],18.84% and 24.56%
same,Population Fragmented Nuclei (%),[2],21.15% and 12.73%
same,Population Healthy Nuclei (%),[2],34.62% and 72.47%
same,Population Hoechst High Intensity Objects (%),[2],0%
same,Population Membrane Permeable-Phenotype (%),[2],1.85% and 8.24%
same,Population Mitochondria Different-Phenotype (%),[2],48.15% and 27.24%
same,Population Mitotic Cells (%),[2],81.16% and 75.44%
same,Population Normal (%),[2],100%
same,Population Pyknosed Nuclei (%),[2],44.23% and 14.81%
same,Population Tubulin-Different-Phenotype (%),[2],55.56% and 80.65%
same,Total Cell Count,[2],156 and 385
same,Population Fragmented Nuclei (%),[3],8.12% and 9.88%
same,Population Healthy Nuclei (%),[3],60.62% and 75.1%
same,Population Hoechst High Intensity Objects (%),[3],0%
same,Population Membrane Permeable-Phenotype (%),[3],6.19% and 3.68%
same,Population Mitochondria Different-Phenotype (%),[3],23.71% and 17.89%
same,Population Mitotic Cells (%),[3],90% and 52.63%
same,Population Normal (%),[3],100%
same,Population Pyknosed Nuclei (%),[3],31.25% and 15.02%
same,Population Tubulin-Different-Phenotype (%),[3],34.02% and 66.32%
same,Total Cell Count,[3],160 and 253
same,Population Apoptotic (%),[4],52.31% and 34.69%
same,Population Healthy Nuclei (%),[4],37.75% and 81.53%
same,Population Hoechst High Intensity Objects (%),[4],0%
same,Population Membrane Permeable-Phenotype (%),[4],5.26% and 2.72%
same,Population Mitochondria Different-Phenotype (%),[4],43.86% and 34.14%
same,Population Mitotic Cells (%),[4],47.69% and 65.31%
same,Population Normal (%),[4],100%
same,Population Tubulin-Different-Phenotype (%),[4],57.89% and 76.44%
same,Total Cell Count,[4],151 and 406
same,Population Apoptotic (%),[5],16.67% and 20.83%
same,Population Fragmented Nuclei (%),[5],12.14% and 10.42%
same,Population Healthy Nuclei (%),[5],77.46% and 80.31%
same,Population Hoechst High Intensity Objects (%),[5],0%
same,Population Membrane Permeable-Phenotype (%),[5],0.75% and 1.92%
same,Population Mitochondria Different-Phenotype (%),[5],11.19% and 8.17%
same,Population Mitotic Cells (%),[5],83.33% and 79.17%
same,Population Normal (%),[5],100%
same,Population Pyknosed Nuclei (%),[5],10.4% and 9.27%
same,Population Tubulin-Different-Phenotype (%),[5],27.61% and 62.5%
same,Total Cell Count,[5],173 and 259
same,Population Apoptotic (%),[6],64.71% and 51.61%
same,Population Fragmented Nuclei (%),[6],24.65% and 10.26%
same,Population Healthy Nuclei (%),[6],51.41% and 82.52%
same,Population Hoechst High Intensity Objects (%),[6],0%
same,Population Membrane Permeable-Phenotype (%),[6],1.37% and 2.82%
same,Population Mitotic Cells (%),[6],35.29% and 48.39%
same,Population Normal (%),[6],100%
same,Population Tubulin-Different-Phenotype (%),[6],49.32% and 60.73%
